Assay results from different studies.
Each line is one published result; the experiments were not run side by side. ≈ marks a conversion by molar mass, not a printed value.
Read-out: microbial growth

COc1ccc(N=Nc2c(N)nn3c(-c4ccc(C)cc4)cc(-c4ccc(OCc5ccccc5)cc4)nc23)cc1
MIC (Enterobacter cloacae; ATCC23355): 31.3 µg/mL (≈ 57.9 µM)

CCCCCCC#Cc1cncc(-c2nnc(SCc3ccc(Cl)cc3)n2CCCN)c1
MIC (Enterobacter cloacae; broth dilution; DSM30054): > 64 µg/mL

CN(C)[C@@H]1C(O)=C(C(N)=O)C(=O)[C@@]2(O)C(O)=C3C(=O)c4c(O)cccc4[C@@](C)(O)[C@H]3C[C@@H]12
MIC (Enterobacter cloacae; broth dilution; ATCC13047): 2 µg/mL (≈ 4.5 µM)

Nc1nn2c(-c3ccco3)cc(-c3ccc(OCc4ccccc4)cc3)nc2c1N=Nc1ccc(F)cc1
MIC (Enterobacter cloacae; ATCC23355): 15.6 µg/mL (≈ 30.9 µM)

CCCCCCC#Cc1cncc(-c2nnc(SCc3cc([N+](=O)[O-])cc([N+](=O)[O-])c3)n2CCOC2OC(CN)C(O)C2O)c1 (stereo not shown)
MIC (Enterobacter cloacae; broth dilution; DSM30054): 64 µg/mL (≈ 99.7 µM)

CO/N=C(\C(=O)N[C@@H]1C(=O)N2C(C(=O)O)=CCS[C@H]12)c1csc(N)n1
MIC (Enterobacter cloacae; broth dilution; ATCC13047): 2 µg/mL (≈ 5.22 µM)

CCCCCCC#Cc1cncc(-c2nnc(SCc3cc(C(F)(F)F)cc(C(F)(F)F)c3)n2CCCN)c1
MIC (Enterobacter cloacae; broth dilution; DSM30054): > 64 µg/mL

Cc1ccc(N=Nc2c(N)nn3c(-c4ccco4)cc(-c4ccc(OCc5ccccc5)cc4)nc23)cc1
MIC (Enterobacter cloacae; ATCC23355): 31.3 µg/mL (≈ 62.5 µM)

Cc1cc(O)cc(Nc2nnc(-c3n[nH]c4ccc(C)cc34)s2)c1
MIC (Serratia marcescens; ATCC8100): 125 µg/mL (≈ 370 µM)

Nc1nn2c(-c3ccc(Cl)cc3Cl)cc(-c3ccc(OCc4ccccc4)cc3)nc2c1N=Nc1ccc(F)cc1
MIC (Enterobacter cloacae; ATCC23355): 15.6 µg/mL (≈ 26.7 µM)

Cc1ccc2[nH]nc(-c3nnc(Nc4ccc([N+](=O)[O-])cc4)s3)c2c1
MIC (Serratia marcescens; ATCC8100): 56.2 µg/mL (≈ 159 µM)

CCCCCCC#Cc1cncc(-c2nnc(SCc3cc([N+](=O)[O-])cc([N+](=O)[O-])c3)n2CCCN)c1
MIC (Enterobacter cloacae; broth dilution; DSM30054): > 64 µg/mL

Cc1ccc2[nH]nc(-c3nnc(Nc4ccc(Cl)c(Cl)c4)s3)c2c1
MIC (Serratia marcescens; ATCC8100): 110 µg/mL (≈ 292 µM)

CNC(C)C1CCC(N)C(OC2C(N)CC(N)C(OC3OCC(C)(O)C(NC)C3O)C2O)O1 (stereo not shown)
MIC (Enterobacter cloacae; broth dilution; ATCC13047): 4 µg/mL (≈ 8.38 µM)

Cc1ccc2[nH]nc(-c3nnc(Nc4ccc(F)cc4)s3)c2c1
MIC (Serratia marcescens; ATCC8100): 56.9 µg/mL (≈ 175 µM)

Cc1ccc(-c2cc(-c3ccc(OCc4ccccc4)cc3)nc3c(N=Nc4ccc(F)cc4)c(N)nn23)cc1
MIC (Enterobacter cloacae; ATCC23355): 31.3 µg/mL (≈ 59.2 µM)
